Data reported in ChEMBL document CHEMBL2396611, “Synthesis and mechanism of hypoglycemic activity of benzothiazole derivatives” (J Med Chem, 2013).
Calls of active or inactive are those of the source. No cut-off for these calls is given here.

Tests used:
Mus musculus = test: Antidiabetic activity in overnight fast KKAy mouse assessed as total body glucose clearance at 30 to 75 mg/kg, sc bid for 2 days; format: functional; conditions: dose mg/kg 30-75; route subcutaneous
L6 = test: Increase of myc-tagged GLUT1 translocation in rat L6 cell plasma membrane at 25 uM after 30 mins to 5 hrs by colorimetric analysis; format: functional, cell-based
Outline: (§1)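 L6 lines stably carrying GLUT4myc or GLUT1myc, treated 5 h with test agent or DMSO; insulin given for 30 min. Live myotubes incubated with rabbit anti-c-Myc (1:200), washed, fixed in 3% formaldehyde, then HRP anti-rabbit IgG (1:2000). Developed with OPD and read at 492 nm to give relative surface transporter abundance.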

[1] = biological target: 5'-AMP-activated protein kinase catalytic subunit alpha-2 (Rattus norvegicus) (UniProt Q09137); test: Increase in AMPK-mediated myc-tagged GLUT4 translocation in rat L6 cell plasma membrane at 25 uM after 5 hrs by colorimetric analysis; outline: as §1
Chain of 5'-AMP-activated protein kinase catalytic subunit alpha-2 (Rattus norvegicus) (Q09137 whole entry): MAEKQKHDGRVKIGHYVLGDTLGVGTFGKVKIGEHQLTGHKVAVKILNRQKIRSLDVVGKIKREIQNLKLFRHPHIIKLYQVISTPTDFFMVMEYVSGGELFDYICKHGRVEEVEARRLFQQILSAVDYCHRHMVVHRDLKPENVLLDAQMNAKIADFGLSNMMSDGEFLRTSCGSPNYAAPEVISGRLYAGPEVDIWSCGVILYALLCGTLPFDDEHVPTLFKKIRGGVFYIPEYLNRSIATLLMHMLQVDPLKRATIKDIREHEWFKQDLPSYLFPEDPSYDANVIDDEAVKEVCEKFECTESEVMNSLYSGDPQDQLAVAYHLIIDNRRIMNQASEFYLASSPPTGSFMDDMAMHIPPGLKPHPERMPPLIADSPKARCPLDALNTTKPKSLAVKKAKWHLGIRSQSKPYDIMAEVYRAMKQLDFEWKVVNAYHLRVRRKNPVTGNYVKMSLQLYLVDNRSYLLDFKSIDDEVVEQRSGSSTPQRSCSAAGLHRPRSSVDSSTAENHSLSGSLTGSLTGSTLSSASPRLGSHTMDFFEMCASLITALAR

Activity [1]: Active
Structure (SMILES): CCOc1ccc2nc(SCc3nc4ccccc4s3)sc2c1
Activity (Mus musculus): 40% | Activity (L6): inactive
